CYP2C9 activ = activators of human CYP2C9; P11712; recombinant CYP2C9, luciferin-H conversion, luminescence; hits give high values; factor 1 = untreated enzyme, 0 = blocked; activation factor at 5 µM; 96,000 tested, 1.4% active;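 active means activation factor of 2 or more for CYP2C9 at a 5 µM dose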;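 further: 0 = sulfaphenazole-blocked wells and 1 = vehicle-only wells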
Rev-RRE block = inhibitors of HIV-1 Rev-RRE RNA interaction. inhibition, % at 8 µM. Rev peptide-RRE RNA binding, FRET. P05866. AID 704. 97,000 tested, 0.79% active;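 active means inhibition above the screen-wide mean plus 3 SD, cut at about 35% in these data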;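 further: 0% = median DMSO wells and 100% = median Neomycin B control wells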
Target sequence (P05866 whole entry, looked up): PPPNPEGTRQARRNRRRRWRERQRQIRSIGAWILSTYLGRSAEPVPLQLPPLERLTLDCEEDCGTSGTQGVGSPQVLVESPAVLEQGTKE
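Assay system: labelled RRE RNA duplex and labelled Rev peptide / Medium: HEPES pH 7.5 salt buffer with EDTA / Reagent: labelled Rev peptide / Schedule: 5 + 15 min at 25 °C / Signal: FRET, excitation 480 nm, emission 540 nm donor and 671 nm acceptor / Benchmarks: DMSO and neomycin B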
CYP2C9 inh = human CYP2C9 inhibition | CYP2C9 Supersomes, luciferin-H conversion, luminescence | AID 777 | P11712 | 96,000 tested, 20% active | inhibition, % at 5 µM;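 active means blocking of liver enzyme CYP2C9 beyond about 50% at 5 µM, limit read from the data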
CYP2C19 activ = cytochrome P450 2C19 (human) activation | recombinant CYP2C19, luciferin-H EGE luminescence; hits give high values; 0 = fully inhibited enzyme, 1 = untreated enzyme | P33261 | activation factor at 5 µM | 96,000 tested, under 10 active;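 active means activation factor of at least 2 at 5 µM in the primary screen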;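 further: 0 = wells with 2.5 mM tranylcypromine and 1 = vehicle-only wells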
Target sequence (P33261 whole entry, looked up): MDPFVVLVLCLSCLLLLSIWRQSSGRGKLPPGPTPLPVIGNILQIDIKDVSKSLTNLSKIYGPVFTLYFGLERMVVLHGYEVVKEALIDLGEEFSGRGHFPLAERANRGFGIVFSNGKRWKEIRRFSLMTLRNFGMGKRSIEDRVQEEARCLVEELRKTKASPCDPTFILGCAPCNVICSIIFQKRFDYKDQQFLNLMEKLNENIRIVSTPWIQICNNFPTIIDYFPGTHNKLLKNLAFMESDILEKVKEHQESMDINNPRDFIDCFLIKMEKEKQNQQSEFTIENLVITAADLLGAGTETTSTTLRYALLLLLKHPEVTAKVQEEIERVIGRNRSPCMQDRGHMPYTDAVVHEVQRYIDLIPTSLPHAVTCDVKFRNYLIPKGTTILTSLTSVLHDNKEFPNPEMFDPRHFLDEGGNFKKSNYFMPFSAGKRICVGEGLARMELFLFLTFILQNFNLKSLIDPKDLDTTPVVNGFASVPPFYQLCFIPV
Cav32 inh = human Cav3.2 channel inhibition, primary screen. O95180. Cav3.2-expressing cells, Fluo-4 calcium fluorescence FDSS; hits give low values. B-score at 10 µM. 100,000 tested, 4% active. AID 449739;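 active means single-dose well whose peak fluorescence ratio is a statistical outlier from its plate by either plate-standardised score or position-corrected B-score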
CYP2C19 inhib = inhibitors of human CYP2C19. P33261. AID 778. inhibition, % at 5 µM. CYP2C19 Supersomes, luciferin-H EGE luminescence, 30 min. 96,000 tested, 21% active;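 active means CYP2C19 inhibition above a set limit at 5 µM in the primary screen, cut at about 50% in these data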;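 further: plate controls were negative control wells for no effect and 2.5 mM tranylcypromine positive control for full effect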
* = called active by the depositor; nt = no result given. Compounds with a hit are over-represented: about 27% of the library has one in this group of screens.

SMILES	CYP2C9 activ	Rev-RRE block	CYP2C9 inh	CYP2C19 activ	Cav32 inh	CYP2C19 inhib
CC1CCN(C(=O)CSc2nnc(-c3cc4ccccc4cc3O)n2Cc2ccco2)CC1	0.3	3.2	74.4*	0.3	0.25	66.7*
S=c1nc(-c2ccccc2Br)[nH][nH]1	nt	5.3	nt	nt	-0.0908	nt
COC(=O)c1cc(C(=O)c2cccc(Cl)c2Cl)cn1C	2*	0.2	-96.1	0.1	-1.32	90.2*
CS(=O)(=O)N(CC(=O)N1CCCCC1)c1ccc(Cl)c(C(F)(F)F)c1	1	4.7	-1.1	0.8	-0.319	16.1
Brc1cc(Br)c2nc(-c3cccs3)ccc2c1	1	4.8	4.6	1.2	-0.49	-23.8
Cc1ccccc1Nc1c(N)c(=O)oc2ccccc12	0.4	-3.4	64.9*	0	-1.31	95.6*
CCOCN(C(=O)Cn1c(COC)nc2ccccc21)c1c(C)cccc1CC	0.7	1.7	34.6	0.7	-3.32*	28.3
CCCCN(C(=O)Cc1cccs1)c1nnc(-c2cccnc2)s1	nt	9.7	nt	nt	0.728	nt
COc1ccc(NC(=S)NCCC(c2ccccc2)c2ccccc2)c(OC)c1	0.1	-0.1	86.1*	0	-1.56	99.1*
O=C(NC1CCCCC1)C(c1ccncc1)N(Cc1ccccc1)C(=O)c1ccc(-c2ccccc2)[nH]1 (stereo not given)	0.1	0.5	95.0*	0.1	nt	92.9*
COc1cccc(C(=O)N(C)c2nnc(-c3ccncc3)s2)c1	0.1	6.6	89.3*	0	nt	100.0*
COc1ccc(CNC(=O)C2=C(C)C(=O)OC23CCC(C)CC3)cc1 (stereo not given)	0.7	6.8	25.4	0.5	0.53	54.8*
C=CCN=C1SCC(=O)N1S(=O)(=O)c1ccc(C)cc1	1	5.0	3.3	0.9	0.913	12.5
CCc1cc2c(=O)n(-c3ccc(C)cc3)cnc2s1	nt	7.3	nt	nt	-0.946	nt
O=C(NCCSc1c[nH]c2ccccc12)c1ccc(Br)o1	0.1	2.6	85.8*	0.6	-5.03*	42.7
CCC(C)NC(=O)CSc1nc(-c2cccs2)cc(C(F)(F)F)n1 (stereo not given)	0.1	9.8	88.5*	0	-0.949	97.2*
CCOc1ccc(NC(=O)C(C)O)c(NS(=O)(=O)c2ccc(CCNC(C)=O)cc2)c1 (stereo not given)	0.9	2.9	6.6	0.8	0.785	16.3
COC(=O)C(NC(C)=O)(Nc1nc(C)cs1)C(F)(F)F (stereo not given)	0.8	0.5	18.8	0.9	0.839	9.7
COc1ccc(/C=N\NC(=O)/C(=C\Nc2nccc(C)n2)NC(=O)c2ccccc2)cc1	0.2	-0.8	76.3*	0.7	-1.26	31.7
Cn1c(=O)cc(SCC(=O)N2CCCC2)c2ccccc21	1.2	nt	-21.9	1.1	nt	-5.1
Cc1cc2cc(CN(Cc3ccco3)C(=O)C3CCCCC3)c(=O)[nH]c2cc1C	1	6.1	-2.7	1	-9.29*	-4.0
O=C(CC(c1ccccc1)c1ccccc1)Nc1ncn[nH]1	0.2	3.5	83.2*	0.5	0.874	50.3*
Cc1ccoc1C(=O)Nc1ccc(CC(=O)O)cc1	1.1	9.2	-7.3	0.8	0.13	15.4
COc1ccc2[nH]c3nc(SCc4nnc(-c5ccccc5)o4)nnc3c2c1	0.4	5.0	64.3*	0.5	0.117	49.9
CC(C)c1cc(C(=O)Nc2cc(Br)ccc2O)no1	0.6	7.3	38.8	1	-1.33	4.9
SMILES	CYP2C9 activ	Rev-RRE block	CYP2C9 inh	CYP2C19 activ	Cav32 inh	CYP2C19 inhib
CCOCCCNC(=O)c1ccccc1SCC	nt	1.4	nt	nt	0.159	nt
CCO[C@H]1OC(C(=O)N2CCOCC2)=C[C@@H](c2coc3ccccc3c2=O)[C@@H]1CCCO	nt	nt	nt	nt	-0.0457	nt
O=C(O)CCc1nc(-c2ccccc2)no1	1	3.8	0.6	1	-0.56	-0.9
CC(C)(C)NC(=O)NC(=O)COC(=O)CCCc1c[nH]c2ccccc12	0.8	-1.6	21.2	0.6	-3.5	39.1
OCCN(Cc1ccccc1)Cc1cccc(F)c1	0.8	2.3	15.8	0.3	0.134	69.8*
O=C(c1ccc2nc(N3CCOCC3)sc2c1)N1CCCC1	0.8	nt	16.3	1	0.489	0.8
CCc1ccccc1OCC(=O)NC1CCCC1	0.6	0.8	35.9	0.1	0.516	92.9*
COc1cc(C)c(CNC2CCCCC2)cc1C	1	0.7	-3.2	0.9	0.809	12.4
O=S(=O)(NCC1CCCO1)c1cc(Br)c(Br)s1 (stereo not given)	2*	nt	-97.0	0.3	nt	65.6*
CC(=O)NC(NC(C)=O)c1ccc(N(C)C)cc1	nt	6.7	nt	nt	0.108	nt
O=C(Cn1cnnn1)Nc1ccccc1Cc1ccccc1	nt	3.5	nt	nt	-0.0235	nt
O=C1CC(N2CCN(S(=O)(=O)c3ccc(Cl)cc3)CC2)C(=O)N1CCc1ccccc1 (stereo not given)	nt	10.4	nt	nt	-1.51	nt
COc1cccc(C(=O)Nc2nnc(-c3ccc(Cl)cc3)o2)c1	nt	nt	nt	nt	-5.42*	nt
COC(=O)[C@@]1(Cc2ccc(OC)cc2)[C@H]2c3cc(C(=O)N4CCCC4)n(CCSCCO)c3C[C@H]2CN1C(=O)c1ccccc1	nt	nt	nt	nt	-0.00882	nt
CN1CCN(S(=O)C23CC4CC(CC(C4)C2)C3)CC1 (stereo not given)	nt	4.5	nt	nt	-1.75	nt
Cn1c(NC(=O)c2ccccc2F)cc(=O)n(C)c1=O	1	6.2	0.1	1	nt	-0.6
COc1cc(CNc2ccc3[nH]c(=O)[nH]c3c2)cc(Cl)c1OCC(=O)NC(C)(C)C	0.3	29.6	71.4*	0.2	-0.569	81.4*
CCCCCC(=O)Nc1ccc(S(=O)(=O)Nc2nccnc2OC)cc1	1.1	3.2	-6.3	1.1	0.667	-8.5
COc1ccc(CC(=O)c2c(O)cc(O)cc2O)cc1OC	0.1	-1.9	88.2*	0.2	-0.0928	77.0*
CCN(CC)S(=O)(=O)c1ccc2c(c1)nc(CCC(=O)Nc1ccccc1Cc1ccccc1)n2CC	0	12.2	99.9*	0.2	-4.42*	77.1*
CCOC(=O)c1ccc(NC(=O)NCc2ccncc2)cc1	0.3	2.5	73.1*	0.8	0.0311	24.1
CCOC(=O)Cn1c(C)cc(=O)c2cccc(C)c21	1	4.4	1.8	0.8	-0.867	19.2
O=C(CCn1cccc1)NCCc1ccc(Cl)cc1	0.8	3.5	23.7	0.4	-0.358	58.9*
